Assay results taken from ChEMBL document CHEMBL3758073, “Synthesis and Biochemical Evaluation of 3-Phenoxy-1,4-diarylazetidin-2-ones as Tubulin-Targeting Antitumor Agents” (J Med Chem, 2016).
Active and inactive are the calls of the source. The calls are words filed in the database; no cut-off is given here.

How the values were obtained:
[1] = system: MCF7; assay: Cytotoxicity against human MCF7 cells assessed as induction of cell death at 10 uM after 72 hrs by LDH assay; type: cell-based; conditions: mcf7, 72 h
Summary of the method: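 Cell death in MCF-7 measured by LDH release. Seeding and dosing as for the MTT assay; after 72 h, lysis solution added to blank wells for 1 h to give 100% death. Supernatant mixed with substrate (INT to formazan) for 30 min at rt in the dark, then stopped and read at 490 nm. Percentage cell death reported at 10 μM; assays in triplicate.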

[2] = system: MCF7; assay: Antiproliferative activity against human MCF7 cells assessed as cell viability pre-incubated for 24 hrs with CO2 followed by compound addition after 72 hrs by MTT assay; type: functional, cell-based
Summary of the method: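 MCF-7 grown in Eagle's MEM with 10% FBS, 2 mM L-glutamine, penicillin/streptomycin and 1% non-essential amino acids. Cells seeded at 2.5 x 10⁴ cells/mL, 24 h at 37 °C, then dosed from ethanol stocks over 1 nM–100 µM (vehicle 1% v/v ethanol) for 72 h. MTT at 1 mg/mL final, 2 h in the dark, DMSO solubilisation. Viability set against untreated controls; IC50 is the mean of three experiments in triplicate.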

[3] = system: MCF7; assay: Binding affinity to beta-Tubulin in human MCF7 cells assessed as inhibition of protein-EBI adduct formation at Cys239 and Cys354 at 10 uM pre-incubated for 2 hrs followed by EBI addition after 1.5 hrs by Western blot analysis; type: cell-based
Summary of the method: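 MCF-7 seeded at 5×10^4 cells/well and incubated overnight. Treated 2 h with test agent at 10 μM or with vehicle (0.1% v/v ethanol), then with N,N'-ethylene-bis(iodoacetamide) for a further 1.5 h. Cells washed in ice-cold PBS and lysed in Laemmli buffer. SDS-PAGE, PVDF transfer and β-tubulin immunoblot to detect the faster-migrating β-tubulin–EBI adduct. Three independent experiments.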

[4] = target: Tubulin (Sus scrofa) (UniProt P02554+P02550); assay: Inhibition of porcine tubulin polymerization assessed as inhibition of tubulin assembly Vmax rate at 10 uM by spectrophotometric analysis; type: protein assay
Chain of Tubulin (Sus scrofa) (P02550 whole entry, looked up): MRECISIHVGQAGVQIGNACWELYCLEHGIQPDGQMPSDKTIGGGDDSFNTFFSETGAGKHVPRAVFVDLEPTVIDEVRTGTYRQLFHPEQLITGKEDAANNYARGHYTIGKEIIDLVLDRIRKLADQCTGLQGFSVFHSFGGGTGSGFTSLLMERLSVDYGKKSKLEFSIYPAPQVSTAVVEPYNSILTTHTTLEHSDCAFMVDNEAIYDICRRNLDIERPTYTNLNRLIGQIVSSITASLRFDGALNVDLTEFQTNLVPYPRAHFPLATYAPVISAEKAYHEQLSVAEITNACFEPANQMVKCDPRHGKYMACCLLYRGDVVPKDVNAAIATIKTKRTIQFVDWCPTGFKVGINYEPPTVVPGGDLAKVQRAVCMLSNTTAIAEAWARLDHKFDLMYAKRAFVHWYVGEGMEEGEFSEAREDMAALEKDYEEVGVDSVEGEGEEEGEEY
Chain of Tubulin (Sus scrofa) (P02554 whole entry, looked up): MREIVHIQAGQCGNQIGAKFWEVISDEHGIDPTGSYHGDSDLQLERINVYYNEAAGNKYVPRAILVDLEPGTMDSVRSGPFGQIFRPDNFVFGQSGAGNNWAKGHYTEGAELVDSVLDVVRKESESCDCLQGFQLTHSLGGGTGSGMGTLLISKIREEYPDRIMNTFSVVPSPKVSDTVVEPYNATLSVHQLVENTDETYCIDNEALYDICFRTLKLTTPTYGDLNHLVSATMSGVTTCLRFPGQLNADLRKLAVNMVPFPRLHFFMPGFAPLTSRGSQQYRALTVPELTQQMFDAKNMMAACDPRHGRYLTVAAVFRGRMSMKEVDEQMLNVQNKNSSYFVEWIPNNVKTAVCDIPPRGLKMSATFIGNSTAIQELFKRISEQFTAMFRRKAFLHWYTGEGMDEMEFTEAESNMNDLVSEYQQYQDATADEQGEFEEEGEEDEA
Summary of the method: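 Tubulin polymerisation kit (>97% pure porcine tubulin, OD-based). Tubulin plus GTP at 37 °C with test agent at 10 μM final; 1% v/v ethanol as vehicle. A340 read every 30 s for 60 min at 37 °C. Fold change in Vmax calculated relative to vehicle; mean of three separate experiments.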

COc1ccc([C@@H]2[C@H](Oc3ccccc3)C(=O)N2c2cc(OC)c(OC)c(OC)c2)cc1N
Activity [1]: 7.7%
IC50 [2]: 12.2 µM

COc1ccc([C@@H]2[C@H](Oc3ccccc3)CN2c2cc(OC)c(OC)c(OC)c2)cc1O
Activity [1]: 19.8%
IC50 [2]: 3.3 µM

COc1cc2c(c(OC)c1OC)-c1ccc(OC)c(=O)cc1[C@@H](NC(C)=O)CC2
Activity [3]: Active

COc1ccc([C@@H]2[C@H](Oc3cc(OC)c(OC)c(OC)c3)C(=O)N2c2cc(OC)c(OC)c(OC)c2)cc1O (relative stereo)
Activity [1]: 10.9%
IC50 [2]: 33 µM

COc1cc(N2C(=O)[C@@H](Oc3ccccc3)[C@H]2c2cc(O)c(OC)c([N+](=O)[O-])c2)cc(OC)c1OC (relative stereo)
Activity [1]: 12.1%
IC50 [2]: 69 µM

COc1ccc(N2C(=O)[C@@H](Oc3ccccc3)[C@H]2c2ccc(OC)c(O)c2)cc1 (relative stereo)
Activity [1]: 10.4%
IC50 [2]: 49 µM

COc1cc(N2C(=O)[C@@H](Oc3ccccc3)[C@H]2c2cccc([N+](=O)[O-])c2)cc(OC)c1OC (relative stereo)
Activity [1]: 16.7%
IC50 [2]: 30 µM

COc1cc(N2C(=O)[C@@H](Oc3ccccc3)[C@H]2c2ccc(N=[N+]=[N-])cc2)cc(OC)c1OC (relative stereo)
Activity [1]: 5.8%
IC50 [2]: 23 µM

COc1ccc([C@@H]2[C@@H](Oc3ccccc3)C(=O)N2c2cc(OC)c(OC)c(OC)c2)cc1[N+](=O)[O-] (relative stereo)
Activity [1]: 5.2%
IC50 [2]: 4.1 µM

COc1cc(N2C(=O)[C@@H](Oc3ccccc3)[C@H]2c2cc(N)c(OC)c(O)c2)cc(OC)c1OC (relative stereo)
Activity [1]: 14%
IC50 [2]: 8.8 µM

COc1cc(N2C(=O)[C@@H](Oc3ccccc3)[C@H]2c2ccc(Br)cc2)cc(OC)c1OC (relative stereo)
IC50 [2]: 48 µM

COc1ccc([C@@H]2[C@H](Oc3ccccc3)C(=S)N2c2cc(OC)c(OC)c(OC)c2)cc1O (relative stereo)
Activity [1]: 4.8%
IC50 [2]: 7.5 µM

COc1cc([N+](=O)[O-])c([C@@H]2[C@H](Oc3ccccc3)C(=O)N2c2cc(OC)c(OC)c(OC)c2)cc1O (relative stereo)
Activity [1]: 9.9%
IC50 [2]: 59 µM

COc1ccc([C@@H]2[C@H](Oc3ccccc3)C(=O)N2c2cc(OC)c(OC)c(OC)c2)cc1NC(=O)CN (relative stereo)
IC50 [2]: 6.5 µM

COc1cc(N2C(=O)[C@@H](Oc3ccccc3)[C@H]2c2cccc3ccccc23)cc(OC)c1OC (relative stereo)
Activity [1]: 4.6%
IC50 [2]: 53 µM

COc1ccc([C@@H]2[C@H](Oc3ccccc3)C(=O)N2c2cc(OC)c(OC)c(OC)c2)cc1 (relative stereo)
Activity [1]: 6.5%
IC50 [2]: 35 µM

COc1cc(N2C(=O)[C@@H](Oc3ccccc3)[C@H]2c2ccc(O)c(O)c2)cc(OC)c1OC (relative stereo)
Activity [1]: 6%
IC50 [2]: 4.5 µM

COc1cccc([C@@H]2[C@H](Oc3ccccc3)C(=O)N2c2cc(OC)c(OC)c(OC)c2)c1 (relative stereo)
Activity [1]: 22%
IC50 [2]: 171 µM

COc1cc(N2C(=O)[C@@H](Oc3ccccc3)[C@H]2c2cccc(O)c2)cc(OC)c1OC (relative stereo)
Activity [1]: 22%
IC50 [2]: 54 µM

COc1cc(N2C(=O)[C@@H](Oc3ccccc3)[C@H]2c2ccc(N(C)C)cc2)cc(OC)c1OC (relative stereo)
Activity [1]: 5.9%
IC50 [2]: 31 µM
fold change (FC) [4]: 0

COc1cc(N2C(=O)[C@@H](Oc3ccccc3)[C@H]2c2ccc(C#N)cc2)cc(OC)c1OC (relative stereo)
Activity [1]: 4.8%
IC50 [2]: 31.6 µM

COc1cc(N2C(=O)[C@@H](Oc3ccccc3)[C@H]2c2ccc(N)cc2)cc(OC)c1OC (relative stereo)
Activity [1]: 14.7%
IC50 [2]: 160 µM

COc1cc(N2C(=O)[C@@H](Oc3ccccc3)[C@H]2c2cccc(N)c2)cc(OC)c1OC (relative stereo)
Activity [1]: 48%
IC50 [2]: 17 µM

COc1cc(N2C(=O)[C@@H](Oc3ccccc3)[C@H]2c2ccc(O)cc2)cc(OC)c1OC (relative stereo)
Activity [1]: 0.1%
IC50 [2]: 48 µM

COc1ccc([C@@H]2[C@@H](Oc3ccccc3)C(=O)N2c2cc(OC)c(OC)c(OC)c2)cc1NC(=O)C(C)N (relative stereo)
IC50 [2]: 0.23 µM

COc1cc(N2C(=O)[C@H](Oc3ccccc3)[C@H]2c2ccc(C#N)cc2)cc(OC)c1OC (relative stereo)
Activity [1]: 2.1%
IC50 [2]: 168 µM
fold change (FC) [4]: 0

COc1ccc([C@@H]2[C@H](Oc3ccccc3)C(=O)N2c2cc(OC)c(OC)c(OC)c2)cc1F (relative stereo)
Activity [1]: 70%
IC50 [2]: 6.3 µM

COc1ccc([C@@H]2[C@H](Oc3ccccc3)C(=O)N2c2cc(OC)c(OC)c(OC)c2)cc1OC(=O)CCCc1ccc(N(CCCl)CCCl)cc1 (relative stereo)
Activity [1]: 8%
IC50 [2]: 0.41 µM

COc1cc(N2C(=O)[C@@H](Oc3ccccc3)[C@H]2c2ccc(SC)cc2)cc(OC)c1OC (relative stereo)
Activity [1]: 8.1%
IC50 [2]: 7.7 µM

COc1ccc([C@@H]2[C@H](Oc3ccccc3)C(=O)N2c2cc(OC)c(OC)c(OC)c2)cc1NC(=O)C(C)N (relative stereo)
IC50 [2]: 9.2 µM

COc1ccc([C@@H]2[C@H](Oc3ccccc3)C(=O)N2c2cc(OC)c(OC)c(OC)c2)cc1[N+](=O)[O-] (relative stereo)
Activity [1]: 5.3%
IC50 [2]: 69 µM

COc1cc(N2C(=O)[C@@H](Oc3ccccc3)[C@H]2c2ccc3ccccc3c2)cc(OC)c1OC (relative stereo)
Activity [1]: 10.7%
IC50 [2]: 282 µM

COc1cc([C@@H]2[C@H](Oc3ccccc3)C(=O)N2c2cc(OC)c(OC)c(OC)c2)cc(OC)c1OC (relative stereo)
Activity [1]: 0%
IC50 [2]: 29 µM

COc1ccc([C@@H]2[C@H](Oc3ccccc3)C(=O)N2c2cc(OC)c(OC)c(OC)c2)c(N)c1O (relative stereo)
Activity [1]: 52%
IC50 [2]: 19 µM

COc1ccc([C@@H]2[C@H](Oc3ccccc3)C(=O)N2c2cc(OC)c(OC)c(OC)c2)cc1Br (relative stereo)
Activity [1]: 6.4%
IC50 [2]: 5.1 µM

CCOC(=O)/C=C/c1ccc([C@@H]2[C@H](Oc3ccccc3)C(=O)N2c2cc(OC)c(OC)c(OC)c2)cc1 (relative stereo)
IC50 [2]: 87 µM

COc1ccc([C@@H]2[C@H](Oc3ccccc3)C(=O)N2c2cc(OC)c(OC)c(OC)c2)cc1NC(=O)CCCc1ccc(N(CCCl)CCCl)cc1 (relative stereo)
Activity [1]: 3.2%
IC50 [2]: 145 µM

COc1ccc([C@@H]2[C@H](Oc3ccccc3)C(=O)N2c2cc(OC)c(OC)c(OC)c2)cc1OC (relative stereo)
Activity [1]: 11.2%
IC50 [2]: 26 µM

COc1cc(N2C(=O)[C@@H](Oc3ccccc3)[C@H]2c2ccc([N+](=O)[O-])cc2)cc(OC)c1OC (relative stereo)
Activity [1]: 27%
IC50 [2]: 63 µM

COc1cc([C@@H]2[C@H](Oc3ccccc3)C(=O)N2c2cc(OC)c(OC)c(OC)c2)ccc1O (relative stereo)
Activity [1]: 5.1%
IC50 [2]: 32 µM

COc1ccc([C@@H]2[C@@H](Oc3ccccc3)C(=O)N2c2cc(OC)c(OC)c(OC)c2)cc1Br (relative stereo)
Activity [1]: 3.9%
IC50 [2]: 31 µM

COc1ccc([C@@H]2[C@@H](Oc3ccccc3)C(=O)N2c2cc(OC)c(OC)c(OC)c2)cc1OP(=O)(O)O (relative stereo)
IC50 [2]: 23 µM

COc1ccc([C@@H]2[C@H](Oc3ccccc3)C(=O)N2c2cc(OC)c(OC)c(OC)c2)c([N+](=O)[O-])c1O (relative stereo)
Activity [1]: 12.7%
IC50 [2]: 89 µM

COc1cc(N2C(=O)[C@@H](Oc3ccccc3)[C@H]2c2ccc3c(c2)OCO3)cc(OC)c1OC (relative stereo)
Activity [1]: 8.3%
IC50 [2]: 48 µM

COc1cc(N2C(=O)[C@@H](Oc3ccccc3)[C@H]2c2ccc([S+](C)[O-])cc2)cc(OC)c1OC (relative stereo)
Activity [1]: 1.7%
IC50 [2]: 20 µM

COc1cc(N)c([C@@H]2[C@H](Oc3ccccc3)C(=O)N2c2cc(OC)c(OC)c(OC)c2)cc1O (relative stereo)
Activity [1]: 70%
IC50 [2]: 20 µM

COc1ccc([C@@H]2[C@H](Oc3ccccc3)C(=O)N2c2cc(OC)c(OC)c(OC)c2)cc1OP(=O)(O)O (relative stereo)
IC50 [2]: 42 µM

COc1cc(N2C(=O)[C@@H](Oc3ccccc3)[C@H]2c2ccc(S(C)(=O)=O)cc2)cc(OC)c1OC (relative stereo)
Activity [1]: 10.2%
IC50 [2]: 62 µM

COc1ccc([C@@H]2[C@@H](Oc3ccccc3)C(=O)N2c2cc(OC)c(OC)c(OC)c2)cc1 (relative stereo)
Activity [1]: 7.3%
IC50 [2]: 6.9 µM

O=C(O)CCCc1ccc(N(CCCl)CCCl)cc1 [CHLORAMBUCIL]
Activity [1]: 8%
IC50 [2]: 97 µM
